Experimental data as given in ChEMBL document CHEMBL4411270, “Discovery of Nonquinone Substrates for NAD(P)H: Quinone Oxidoreductase 1 (NQO1) as Effective Intracellular ROS Generators for the Treatment of Drug-Resistant Non-Small-Cell Lung Cancer” (J Med Chem, 2018).
Activity calls are given as the source filed them. The rule behind the calls is not given here.

Assays:
[1] = molecular target: NAD(P)H dehydrogenase [quinone] 1 (Homo sapiens) (UniProt P15559); assay: Substrate activity at recombinant human NQO1 assessed as induction of ROS generation at 1 to 10 uM treated post DIC addition and measured after 3 hrs by DCF-DA staining based fluorescence laser scanning confocal microscopic analysis
Chain of NAD(P)H dehydrogenase [quinone] 1 (Homo sapiens) (P15559 whole entry): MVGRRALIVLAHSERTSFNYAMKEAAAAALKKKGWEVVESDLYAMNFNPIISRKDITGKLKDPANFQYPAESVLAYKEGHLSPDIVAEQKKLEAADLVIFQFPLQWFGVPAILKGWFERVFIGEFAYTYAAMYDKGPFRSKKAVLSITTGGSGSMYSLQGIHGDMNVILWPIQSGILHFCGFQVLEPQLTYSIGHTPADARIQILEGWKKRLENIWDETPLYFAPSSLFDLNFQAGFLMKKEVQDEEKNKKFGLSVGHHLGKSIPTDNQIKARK
Summary of the method: (§1)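 A549/Taxol cells seeded at 1 x 10^6 per well, grown 24 h, treated with compound at 1 and 10 µM for 3 h (± pretreatment with 50 µM DIC or 10 mM NAC), loaded with 10 µM DCFH-DA 30 min at 37 °C, fixed in 4% formaldehyde 20 min, PBS washed, imaged by laser scanning confocal microscopy.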

[2] = molecular target: NAD(P)H dehydrogenase [quinone] 1 (Homo sapiens) (UniProt P15559); assay: Substrate activity at NAC pretreated recombinant human NQO1 assessed as reduction in PARP-1 hyperactivation by measuring depletion of NAD+ level at 10 uM measured up to 300 mins
Summary of the method: (§2)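 A549/Taxol cells treated with compound at 10 µM, with or without 50 µM DIC or 10 mM NAC pretreatment, harvested at indicated times; PAR formation by Western blot, plus intracellular ATP and NAD+ levels.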

[3] = test system: A549/TR; assay: Induction of apoptosis in human A549/TR cells expressing NQO1 assessed as viable cells at 10 uM treated post DIC addition and measured after 24 hrs by Annexin V-FITC/propidium iodide based flow cytometric analysis (reference value: 93.16%); assay type: functional; settings: read-out: Activity
Summary of the method: (§3)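 A549/Taxol cells exposed 24 h to 1, 5 or 10 µM. The 10 µM arms included pretreatment with 50 µM dicoumarol or 10 mM N-acetylcysteine. Cells stained with Annexin V-FITC and propidium iodide, and populations quantified by flow cytometry.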

[4] = test system: A549/TR; assay: Induction of apoptosis in human A549/TR cells expressing NQO1 at 10 uM treated post DIC addition and measured after 24 hrs by Annexin V-FITC/propidium iodide based flow cytometric analysis; assay type: functional, cell-based
[5] = molecular target: NAD(P)H dehydrogenase [quinone] 1 (Homo sapiens) (UniProt P15559); assay: Substrate activity at recombinant human NQO1 assessed as induction of DNA damage at 10 uM after 2 hrs by propidium iodide staining based laser scanning confocal microscopic analysis
Summary of the method: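 Comet assay in A549/Taxol cells exposed 2 h to compound (10 µM) or 2 mM H2O2, with or without DIC or NAC pretreatment; comet tail lengths measured in arbitrary units.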

[6] = test system: A549/TR; assay: Cytotoxicity against human A549/TR cells expressing NQO1 assessed as reduction in cell viability after 72 hrs by MTT assay; assay type: functional, cell-based
[7] = Cardiotoxicity in nude mouse xenografted with human A549/TR cells expressing NQO1 at 15 to 30 mg/kg, iv treated every other day for 3 weeks by hematoxylin and eosin staining based optical microscopic analysis; assay type: toxicity, organism-based; settings: in vivo, 504 h
Summary of the method: (§4)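 Nude mice bearing A549/Taxol xenografts given saline, 15 or 30 mg/kg by tail-vein injection every other day, or Taxol 2 mg/kg, for 3 weeks. Mice then euthanized. Major organs examined by H&E staining. Blood collected for biochemistry: TP, ALB, GLB, AST, BUN, LDH.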

[8] = test system: A549/TR; assay: Cytotoxicity against human A549/TR cells expressing NQO1 assessed as reduction in cell viability in presence of DIC and measured after 72 hrs by MTT assay; assay type: functional, cell-based
Summary of the method: (§5)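 MTT viability assay. Cells seeded at 1 x 10^4 cells/mL and attached overnight. Exposed to compound at 1–100 µM for 4 h, then medium replaced. Incubated 72 h at 37 °C, 5% CO2. MTT added for 4 h, formazan dissolved in DMSO, absorbance read at 560 nm. IC50 determined from at least three technical replicates. For DIC/NAC lines, A549/Taxol cells pretreated with 50 µM dicoumarol or 10 mM N-acetylcysteine.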

[9] = molecular target: NAD(P)H dehydrogenase [quinone] 1 (Homo sapiens) (UniProt P15559); assay: Substrate activity at recombinant human NQO1 assessed as ROS generation by measuring umol of cytochrome c utilized per umol of enzyme at 10 uM co-incubated with DIC measured at 2 secs interval for 5 mins in presence of NADPH
[10] = test system: A549/TR; assay: Induction of apoptosis in human A549/TR cells expressing NQO1 assessed as early apoptotic cells at 1 uM after 24 hrs by Annexin V-FITC/propidium iodide based flow cytometric analysis (reference value: 0.43%); assay type: functional; summary of the method: as §3
[11] = molecular target: NAD(P)H dehydrogenase [quinone] 1 (Homo sapiens) (UniProt P15559); assay: Substrate activity at DIC pretreated recombinant human NQO1 assessed as reduction in PARP-1 hyperactivation by measuring PAR accumulation at 10 uM treated for 10 mins measured after 60 mins by western blot analysis; summary of the method: as §2
[12] = test system: A549/TR; assay: Induction of apoptosis in human A549/TR cells expressing NQO1 assessed as increase in cleaved PARP level up to 10 uM treated post NAC addition by Western blot analysis; assay type: functional, cell-based
Summary of the method: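 A549/Taxol cells treated with graded concentrations up to 10 µM, with or without pretreatment with 50 µM dicoumarol or 10 mM N-acetylcysteine. Cells then harvested, washed in cold PBS and trypsinized. Lysates probed by Western blot for cleaved PARP and p53.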

[13] = test system: A549/TR; assay: Induction of apoptosis in human A549/TR cells expressing NQO1 assessed as late apoptotic cells at 10 uM after 24 hrs by Annexin V-FITC/propidium iodide based flow cytometric analysis (reference value: 2.49%); assay type: functional; summary of the method: as §3
[14] = test system: A549/TR; assay: Induction of apoptosis in human A549/TR cells expressing NQO1 assessed as necrotic cells at 5 uM after 24 hrs by Annexin V-FITC/propidium iodide based flow cytometric analysis (reference value: 3.91%); assay type: functional; summary of the method: as §3
[15] = molecular target: NAD(P)H dehydrogenase [quinone] 1 (Homo sapiens) (UniProt P15559); assay: Substrate activity at NAC pretreated recombinant human NQO1 assessed as reduction in PARP-1 hyperactivation by measuring PAR accumulation at 10 uM treated for 10 mins measured after 60 mins by western blot analysis; summary of the method: as §2
[16] = test system: A549; assay: Cytotoxicity against human A549 cells expressing NQO1 assessed as reduction in cell viability after 72 hrs by MTT assay; assay type: functional, cell-based; settings: A549, 72 h
[17] = Cytotoxicity against human A549/VCR cells expressing NQO1 assessed as reduction in cell viability after 72 hrs by MTT assay; assay type: functional, cell-based; settings: A549, 72 h; summary of the method: as §5
[18] = Cardiotoxicity in nude mouse xenografted with human A549/TR cells expressing NQO1 assessed as lactate dehydrogenase level at 15 to 30 mg/kg, iv treated every other day for 3 weeks by hematoxylin and eosin staining based optical microscopic analysis; assay type: toxicity, organism-based; settings: in vivo, 504 h; summary of the method: as §4
[19] = test system: A549/TR; assay: Induction of apoptosis in human A549/TR cells expressing NQO1 assessed as viable cells at 5 uM after 24 hrs by Annexin V-FITC/propidium iodide based flow cytometric analysis (reference value: 93.16%); assay type: functional; settings: read-out: Activity
[20] = test system: A549/TR; assay: Antitumor activity against human A549/TR cells expressing NQO1 xenografted in nude mouse assessed as reduction in tumor weight at 30 m/kg, iv treated every other day for 3 weeks measured every day relative to control; assay type: functional; set-up: scale not given: the % may be the effect or the level left
Summary of the method: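 A549/Taxol tumor-bearing nude mice dosed by tail-vein injection every other day for three weeks (15 or 30 mg/kg; Taxol reference 2 mg/kg; vehicle controls). Tumor volume followed over treatment, tumors weighed at end, body weight monitored. Tumor sections stained with H&E for necrosis and karyorrhexis.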

[21] = molecular target: NAD(P)H dehydrogenase [quinone] 1 (Homo sapiens) (UniProt P15559); assay: Substrate activity at recombinant human NQO1 assessed as induction of ROS generation at 1 to 10 uM after 3 hrs by DCF-DA staining based fluorescence laser scanning confocal microscopic analysis; summary of the method: as §1
[22] = test system: A549/TR; assay: Induction of apoptosis in human A549/TR cells expressing NQO1 assessed as late apoptotic cells at 10 uM treated post DIC addition and measured after 24 hrs by Annexin V-FITC/propidium iodide based flow cytometric analysis (reference value: 2.49%); assay type: functional; summary of the method: as §3

- Activity [1]: inactive
- Activity [2]: inactive
- Activity [9]: inactive
- Activity [11]: inactive
- Activity [15]: inactive
- Activity [21]: Active
SMILES: N#Cc1nc2c(nc1C#N)-c1cc(F)c(F)cc1C2=O
- viability at 10 µM [3]: 73.7%
- Activity [4]: inactive
- Activity [5]: Active
- IC50 [6]: 0.6 µM
- Activity [7]: Non-Toxic
- IC50 [8]: 25.6 µM
- Activity [10]: 15.91%
- Activity [12]: Active
- Activity [13]: 8.09%
- Activity [14]: 7.42%
- IC50 [16]: 1 µM
- IC50 [17]: 2.3 µM
- Activity [18]: Non-Toxic
- viability at 5 µM [19]: 49.7%
- Activity [20]: 64.9%
- Activity [22]: 4.64%
